The results in this text go back to ChEMBL document CHEMBL1139365, “Inhibition of MDR1 activity in vitro by a novel class of diltiazem analogues: toward new candidates” (J Med Chem, 2009).

A word on the IC50: it is the concentration at which inhibition is half-maximal. One may read the inhibition as the drop in the measured response relative to a control, in per cent.

Activity calls are given as the source filed them. The calls are words filed in the database; no cut-off is given here.

Test system in one experiment: not listed separately
Briefly: Antiproliferative activity against human A2780/DX3 cells after 3 days by MTT assay. The experiment is classed as functional, cell-based.
Conditions: not given
A digest of the protocol: (§1)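 Cells plated 6–8 h in 96-well plates. Compound alone, in duplicate at ≥5 concentrations (3-fold serial dilutions, top 100 μM), with final DMSO […] after predilution in FCS. After 3 days, MTT 4 h at 37 °C, formazan dissolved in DMSO, A540. IC50 taken from single dose–response curves; 3–4 experiments. A2780/DX3 kept doxorubicin-free 2–3 days beforehand.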
On the technique in general: Tetrazolium dyes change colour on reduction, which living cells bring about.
As to `CCCCCCCCCCCCCCCCCCOC1(c2ccc(Br)cc2)SC=C(C)n2c1noc2=O` (stereo not given), the IC5 worked out at 4.9 µM.

The molecule `CCCCCCCCCCCCCCCOC1(c2ccc(Cl)cc2)SC=C(C)n2c1noc2=O` (stereo not given) came in with an IC5 of 14.6 µM.

Molecule `CC/C=C/COC1(c2ccc(Cl)cc2)SC=C(C)n2c1noc2=O` (stereo not given) gave an IC5 of 2.5 µM.

With `CCCCCCCCCCCCCCCCCCOC1(c2ccc(Cl)cc2)SC=C(C)n2c1noc2=O` (stereo not given), the IC5 worked out at 6.74 µM.

Staying with this experiment, now noted: Homo sapiens, A2780/DX3, 72 h.
`CCCCCCCCCCCCCCCCCCOC1(c2ccc(Br)cc2)SC=C(C)n2c1noc2=O` (stereo not given): the IC50 was greater than 100 µM.

`CCCCCCCCCCCCCCCOC1(c2ccc(Cl)cc2)SC=C(C)n2c1noc2=O` (stereo not given): the 50% inhibitory concentration (IC50) is greater than 100 µM.

As for `COc1cccc2c1C(=O)c1c(O)c3c(c(O)c1C2=O)C[C@@](O)(C(=O)CO)C[C@@H]3O[C@H]1C[C@H](N)[C@H](O)[C@H](C)O1` [DOXORUBICIN], 2.21 µM corresponded to half-maximal inhibition (IC50).

Take `CC/C=C/COC1(c2ccc(Cl)cc2)SC=C(C)n2c1noc2=O` (stereo not given): the midpoint of inhibition, the IC50, lay at 88 µM.

Regarding `CCCCCCCCCCCCCCCCCCOC1(c2ccc(Cl)cc2)SC=C(C)n2c1noc2=O` (stereo not given), the IC50 was greater than 100 µM.

The next experiment relates to A2780. Briefly: Antiproliferative activity against human A2780 cells at 0.72 uM after 3 days by MTT assay. The experiment is classed as functional. The conditions noted are these: A2780, 72 h.
Take `CCCCCCCCCCCCCCCOC1(c2ccc(Cl)cc2)SC=C(C)n2c1noc2=O` (stereo not given): 0.72 µM produced 0% inhibition.

The test system of the next experiment is A2780. The experiment is described as follows: Antiproliferative activity against human A2780 cells at 2.22 uM after 3 days by MTT assay. The experiment is classed as functional. The conditions noted are these: A2780, 72 h.
For the molecule `CCCCCCCCCCCCCCCCCCOC1(c2ccc(Cl)cc2)SC=C(C)n2c1noc2=O` (stereo not given), the inhibition at 2.22 µM came out at 0%.

A further experiment relates to A2780. Briefly: Antiproliferative activity against human A2780 cells at 0.15 uM after 3 days by MTT assay. The conditions noted are these: A2780, 72 h. The experiment is classed as functional.
Take `CC/C=C/COC1(c2ccc(Cl)cc2)SC=C(C)n2c1noc2=O` (stereo not given): the inhibition at 0.15 µM worked out at 0%.

For a further experiment, the system named is A2780. Briefly: Ratio of IC50 for human A2780/DX3 cells to IC50 for human A2780 cells assessed as mean resistance index. In kind it is functional.
Conditions: not given
An outline of the steps:
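Doxorubicin alone tested by 3-day MTT assay in both lines (absorbance at 540 nm). IC50 from dose–response curves. Index is the mean IC50 in resistant cells divided by the mean IC50 in sensitive cells.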
As to `COc1cccc2c1C(=O)c1c(O)c3c(c(O)c1C2=O)C[C@@](O)(C(=O)CO)C[C@@H]3O[C@H]1C[C@H](N)[C@H](O)[C@H](C)O1` [DOXORUBICIN], the “Ratio IC50” value came to 93.

For another experiment, the system named is A2780 ADR. Briefly: Reversal of P-gp 170-mediated multidrug resistance in human A2780/DX3 cells assessed as increase in intracellular doxorubicin accumulation at 5 times IC5 pretreated for 2 hrs before doxorubicin administration measured after 2 hrs by epifluorescent microscopic analysis. In kind it is cell-based.
Conditions: not given
An outline of the steps:
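A2780/DX3 cells on chamber slides at 75–85% confluence, pretreated 2 h with compound at five times the concentration giving 5% growth inhibition. Doxorubicin 10 μM then added for 2 h. Cells washed in cold PBS, fixed in 3.7% paraformaldehyde/2% sucrose, mounted and imaged by epifluorescence at 20X. Untreated and compound-only controls included.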
Consider `COc1cccc2c1C(=O)c1c(O)c3c(c(O)c1C2=O)C[C@@](O)(C(=O)CO)C[C@@H]3O[C@H]1C[C@H](N)[C@H](O)[C@H](C)O1` [DOXORUBICIN], for which the Activity_index result was “Active”.

The subject of another experiment is A2780. Briefly: Antiproliferative activity against human A2780 cells at 0.23 uM after 3 days by MTT assay. In kind it is functional. The conditions noted are these: A2780, 72 h.
Turning to `CCCCCCCCCCCCCCCCCCOC1(c2ccc(Br)cc2)SC=C(C)n2c1noc2=O` (stereo not given), the inhibition at 0.23 µM turned out to be 0%.

The subject of a further experiment is A2780 ADR. The experiment is described as follows: Reversal of P-gp 170-mediated multidrug resistance in human A2780/DX3 cells assessed as reduction in doxorubicin IC50 at IC5 pretreated for 6 hrs before doxorubicin administration measured after 3 days by MTT assay. In kind it is cell-based. Set-up: scale not given: the % may be the effect or the level left.
Conditions: not given
An outline of the steps:
(§2)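 A2780/DX3 cells went into medium holding the modulator at its MTT-derived 0% or 5% growth-inhibition concentration. Doxorubicin (30–0.048 μM serial dilutions, modulator kept constant) was added 6 h later. MTT (2 mg/mL) was added after 3 days for 4 h at 37 °C, formazan dissolved in DMSO, A540 read. IC50 came from dose–response curves, repeated 4–6 times. % reduction is versus doxorubicin alone in the same experiment. Kruskal–Wallis/Mann–Whitney tests.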
For the molecule `CCCCCCCCCCCCCCCCCCOC1(c2ccc(Br)cc2)SC=C(C)n2c1noc2=O` (stereo not given), the Activity was -22%.

In the case of `CCCCCCCCCCCCCCCOC1(c2ccc(Cl)cc2)SC=C(C)n2c1noc2=O` (stereo not given), the Activity was -13%.

For `CC/C=C/COC1(c2ccc(Cl)cc2)SC=C(C)n2c1noc2=O` (stereo not given), the Activity is -1%.

Turning to `CCCCCCCCCCCCCCCCCCOC1(c2ccc(Cl)cc2)SC=C(C)n2c1noc2=O` (stereo not given), the Activity is -20%.

Test system in a further experiment: not listed separately
The experiment is described as follows: Antiproliferative activity against human A2780/DX3 cells at 4.5 uM after 3 days by MTT assay. The experiment is classed as functional. The conditions noted are these: A2780/DX3, 72 h.
Take `CCCCCCCCCCCCCCCOC1(c2ccc(Cl)cc2)SC=C(C)n2c1noc2=O` (stereo not given): at 4.5 µM the inhibition was 0%.

Test system in another experiment: not listed separately
The experiment is described as follows: Antiproliferative activity against human A2780/DX3 cells at 2.40 uM after 3 days by MTT assay. The experiment is classed as functional. The conditions noted are these: A2780/DX3, 72 h.
With `CCCCCCCCCCCCCCCCCCOC1(c2ccc(Cl)cc2)SC=C(C)n2c1noc2=O` (stereo not given), the inhibition at 2.4 µM amounted to 0%.

A further experiment has as its system A2780. The experiment is described as follows: Antiproliferative activity against human A2780 cells after 3 days by MTT assay. In kind it is functional, cell-based.
Conditions: not given
An outline of the steps:
as §1
Consider `CCCCCCCCCCCCCCCCCCOC1(c2ccc(Br)cc2)SC=C(C)n2c1noc2=O` (stereo not given), for which the IC5 came to 0.9 µM.

`CCCCCCCCCCCCCCCOC1(c2ccc(Cl)cc2)SC=C(C)n2c1noc2=O` (stereo not given): the IC5 was determined as 2.1 µM.

The molecule `CC/C=C/COC1(c2ccc(Cl)cc2)SC=C(C)n2c1noc2=O` (stereo not given) came in with an IC5 of 1.26 µM.

On to `CCCCCCCCCCCCCCCCCCOC1(c2ccc(Cl)cc2)SC=C(C)n2c1noc2=O` (stereo not given), for which the IC5 was 4.74 µM.

The experiment is the same for the next values; noted with them: Homo sapiens, A2780, 72 h.
`CCCCCCCCCCCCCCCCCCOC1(c2ccc(Br)cc2)SC=C(C)n2c1noc2=O` (stereo not given) registered a 50% inhibitory concentration (IC50) greater than 100 µM.

`CCCCCCCCCCCCCCCOC1(c2ccc(Cl)cc2)SC=C(C)n2c1noc2=O` (stereo not given) had an IC50 greater than 100 µM.

Take `COc1cccc2c1C(=O)c1c(O)c3c(c(O)c1C2=O)C[C@@](O)(C(=O)CO)C[C@@H]3O[C@H]1C[C@H](N)[C@H](O)[C@H](C)O1` [DOXORUBICIN]: half-maximal inhibition (IC50) was put at 0.02 µM.

In turn, `CC/C=C/COC1(c2ccc(Cl)cc2)SC=C(C)n2c1noc2=O` (stereo not given) gave a concentration for half-maximal inhibition (IC50) of 55 µM.

`CCCCCCCCCCCCCCCCCCOC1(c2ccc(Cl)cc2)SC=C(C)n2c1noc2=O` (stereo not given): the IC50 was greater than 100 µM.

Test system in a further experiment: not listed separately
Briefly: Antiproliferative activity against human A2780/DX3 cells at 1.88 uM after 3 days by MTT assay. In kind it is functional. The conditions noted are these: A2780/DX3, 72 h.
`CCCCCCCCCCCCCCCCCCOC1(c2ccc(Br)cc2)SC=C(C)n2c1noc2=O` (stereo not given) returned an inhibition at 1.88 µM of 0%.

A further experiment concerns A2780 ADR. The experiment is described as follows: Reversal of P-gp 170-mediated multidrug resistance in human A2780/DX3 cells assessed as increase in intracellular doxorubicin accumulation at 5 times IC5 pretreated for 2 hrs before doxorubicin administration measured after 2 hrs by flow cytometry. In kind it is cell-based.
Conditions: not given
A digest of the protocol:
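A2780/DX3 cells (kept in 0.1 μM doxorubicin, drug withdrawn 2–3 days before use) seeded in flasks, grown 24 h to 75–85% confluence. Modulator given at five times the 5%-growth-inhibition concentration for 2 h, then 10 μM doxorubicin for 2 h more. Cells trypsinized, fixed in 3.7% paraformaldehyde/2% sucrose in PBS. Flow cytometry, 488 nm excitation, 575 nm bandpass. Read-out is MFI, with % increase taken from the MFI ratio to doxorubicin alone.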
`CCCCCCCCCCCCCCCCCCOC1(c2ccc(Br)cc2)SC=C(C)n2c1noc2=O` (stereo not given): the Activity is less than 48%.

As to `CCCCCCCCCCCCCCCOC1(c2ccc(Cl)cc2)SC=C(C)n2c1noc2=O` (stereo not given), the Activity was less than 48%.

Take `CC/C=C/COC1(c2ccc(Cl)cc2)SC=C(C)n2c1noc2=O` (stereo not given): the Activity is less than 48%.

With `CCCCCCCCCCCCCCCCCCOC1(c2ccc(Cl)cc2)SC=C(C)n2c1noc2=O` (stereo not given), the Activity was less than 48%.

In another experiment the test system is A2780 ADR. The experiment is described as follows: Reversal of P-gp 170-mediated multidrug resistance in human A2780/DX3 cells assessed as reduction in doxorubicin IC50 at IC0 pretreated for 6 hrs before doxorubicin administration measured after 3 days by MTT assay. In kind it is cell-based. Also on record: scale not given: the % may be the effect or the level left.
Conditions: not given
An outline of the steps: as §2
For `CCCCCCCCCCCCCCCCCCOC1(c2ccc(Br)cc2)SC=C(C)n2c1noc2=O` (stereo not given), the Activity was -21%.

As for `CCCCCCCCCCCCCCCOC1(c2ccc(Cl)cc2)SC=C(C)n2c1noc2=O` (stereo not given), the Activity is -14%.

As to `CC/C=C/COC1(c2ccc(Cl)cc2)SC=C(C)n2c1noc2=O` (stereo not given), the Activity is 2%.

On to `CCCCCCCCCCCCCCCCCCOC1(c2ccc(Cl)cc2)SC=C(C)n2c1noc2=O` (stereo not given), for which the Activity is -24%.

Test system in a further experiment: not listed separately
The experiment is described as follows: Antiproliferative activity against human A2780/DX3 cells at 0.3 uM after 3 days by MTT assay. The conditions noted are these: A2780/DX3, 72 h. The experiment is classed as functional.
In turn, `CC/C=C/COC1(c2ccc(Cl)cc2)SC=C(C)n2c1noc2=O` (stereo not given) gave an inhibition at 0.3 µM of 0%.
